Screening results from PubChem.
TROY signal inh: inhibitors of TROY-driven NF-kB signaling, primary screen, Q293 LMP1-TROYcd cells, NF-kB luciferase, uHTS; inhibition, % at 10 µM; 0.98% of 360,000 active; Q293 LMP1-TROYcd NF-kB luciferase reporter, 4 h;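 active = compounds whose plate-normalised and pattern-corrected inhibition of the luciferase reporter signal at the single screening dose is 50% or more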
LGR2 antag: inhibitors of bursicon-induced LGR2 CRE-luciferase signal, primary screen, cell-based, HEK293, CRE-luciferase reporter, bursicon stimulation; Drosophila bursicon receptor LGR2 (rickets); bursicon-stimulated, 4 h; inhibition, % at 9.99 µM; 0.35% of 380,000 active; AID 720647, 2013;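 active = drop in luminescence signal, shown as inhibition above about 50% in the replicate tests, limit read from the data, passing the limit was not always enough; inconclusive = probably only some replicates passing the limit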;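 note: agonist challenge used bursicon conditioned medium at about half maximal strength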
XiGFP reactiv: activators of inactive X chromosome reactivation, primary screen, imaging, XiGFP fibroblasts, GFP high-content imaging, set 2; 0.055% of 360,000 active; XiGFP mouse fibroblasts, % GFP-positive cells imaging, 3 d; cells co-treated with 5-aza-dC sensitizer; scaled so ellipticine positive control = 100%; activation, % at 7.58 µM; AID 743238, 2013;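 active = mean normalized replicate activation at least 10% and every replicate at or above 10%; inconclusive = only one of the two criteria met; inactive = mean below 10% and not all replicates reach 10%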;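 note: 0% = median of on-plate neutral control wells and 100% = ellipticine 6 µM median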
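material = 68-5-11 XiGFP fibroblast line | medium = DMEM plus 5-aza-dC sensitizer | schedule = 3 days compound exposure | benchmarks = positive control ellipticine, 6 µM final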
TWEAK-Fn14 inh: inhibitors of TWEAK-Fn14 signaling, primary screen, luciferase reporter cells, uHTS | TWEAK-stimulated Fn14 reporter cells, luciferase luminescence, 8 h | inhibition, % at 10 µM | 2% of 360,000 active | AID 1159606, 2016; in the data active = inhibition above about 50%
FN deposit inh: inhibitors of fibronectin matrix deposition, primary screen, AH1F cells, Alexa488-fibronectin fluorescence, plate reader | AH1F fibroblasts, overnight | inhibition, % at 12.6 µM | 0.086% of 350,000 active;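 active = mean inhibition across replicates of 30% or more, regardless of how many single replicates reach that level; inconclusive = mean under 30% yet at least half of replicates reach 30%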;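 note: positive control wells lacked labelled fibronectin entirely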
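Assay system: AH1F fibroblasts assembling fluorescent fibronectin matrix; Amount: 10000 AH1F cells per well; Buffer or medium: DMEM, 2% serum; Probe or stimulus: Alexa488-fibronectin, 24 nM final in well; Doses: single compound dose, delivered by pin transfer; Incubation: 1 h adhesion, overnight exposure; Measured by: fluorescence 485/525 nm; Read-out: fibronectin deposition inhibition.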
EWS-Fli inh: EWS/Fli-driven NR0B1 reporter inhibitors, primary screen, A673 cells, NR0B1 luciferase, luminescence, MLPCN library; viability-normalised; inhibition, % at 12.6 µM; 0.67% of 350,000 active; AID 651661, 2012;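 active = mean inhibition of at least 50% after viability correction, with every replicate also passing that limit; inconclusive = mean reaches 50% but only one of two replicates passes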;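 note: firefly luciferase signal divided by Alamar Blue viability fluorescence both relative to DMSO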
DNA binding: DNA binders by acridine orange displacement, dose response, counter-screen for EWS/Fli inhibitor project, biochemical, fluorescence polarization, cherry-pick; shares compounds with EWS-Fli inh; salmon sperm DNA acridine orange fluorescence polarization; AC35, µM (highest dose often 68 µM), for the others: top-dose activity change, negative = DNA binding; 2% of 640 active; AID 720586, 2013;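 active = fitted curve reaches a 35% signal fall AC35 below twice the sample's top valid tested dose, actives reach about 48 µM in these data; inactive = the rest, including activity in the rising direction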;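 note: lower polarization ratio signals compound binding to DNA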
* = called active by the depositor; i = inactive; u = inconclusive; x = not tested or not shown; ! = not confirmed by another sample. This is a sample that favours compounds with a hit; in the whole collection about 2.3% have one here.

SMILES	TROY signal inh	LGR2 antag	XiGFP reactiv	TWEAK-Fn14 inh	FN deposit inh	EWS-Fli inh	DNA binding
CC(C)C(=O)Nc1nnc(CSCc2ccccc2F)s1	-15	x	x	-17	1	x	x
c1cncc(-c2ccc([C@@H]3[C@H]4CNC[C@@H]3N4CC3CCOCC3)cc2)c1	x	-24	0	x	-4	51*	3%
COc1ccc2c3c([nH]c2c1)[C@@H](CO)N(C(=O)Nc1ccc(F)cc1)CC31CN(C(=O)Cc2ccncc2)C1	x	-3	1	x	x	-4	x
C[C@@H]1CN([C@@H](C)CO)C(=O)c2cccc(NC(=O)c3nc4ccccc4s3)c2O[C@@H]1CN(C)CC1CCCCC1	x	17	-1	x	4	6	x
CC(=O)N1CCCC(c2cc(C(=O)Nc3ccccc3)no2)C1 (stereo unspecified)	80*	88*	0	101*	3	75*	-2%
CC(=O)ON=C1C=CC(=C(C#N)c2ccccc2)C=C1	23	18	2	48	-6	56*	0%
C[C@@H]1CN([C@@H](C)CO)C(=O)c2cccc(NS(=O)(=O)c3ccc(Cl)cc3)c2O[C@@H]1CN(C)Cc1ccc(C(=O)Nc2ccccc2N)cc1	x	16	1	x	3	53*	-13%
Cc1ccc(S(=O)(=O)NCC(=O)OCc2cc(=O)oc3c(C)c(C)ccc23)cc1C	0	2	0	6	-4	-7	x
CCOC(=O)N1CCN(Cc2nc(N)nc(Nc3ccc(OC)cc3)n2)CC1	-7	-7	x	-3	x	-2	x
COc1ccc(-n2c(-c3ccc(Br)cc3)c[n+]3c2CCC3)cc1	27	-25	0	23	13	23	x
CC(C)NC(=O)N(C)C[C@@H]1Oc2cc(C#Cc3ccc(F)cc3)ccc2S(=O)(=O)N([C@H](C)CO)C[C@H]1C	x	18	1	x	x	56*	-9%
Cc1ccc(-c2ccc3c(c2)O[C@@H](CN(C)C(=O)Nc2ccc(F)cc2)[C@H](C)CN([C@@H](C)CO)S3(=O)=O)cc1	x	1	-1	x	3	54*	-10%
CCOc1cc2[nH]c(=S)n(Cc3ccc(C(=O)NCCN(CC)CC)cc3)c(=O)c2cc1OCC	1	-11	0	-4	5	58*	3%
CN(C)CC(=O)N[C@@H]1CC[C@@H](CCNC(=O)C2CC2)O[C@H]1CO	x	-11	0	x	-2	17	x
COc1cccc(S(=O)(=O)N(C)C[C@H]2OCc3cnnn3CCCC(=O)N([C@@H](C)CO)C[C@H]2C)c1	-9	13	0	3	13	60*!	-12%
CO[C@@H]1CN(C)C(=O)c2ccc(NS(C)(=O)=O)cc2OC[C@H](C)N(C(=O)CC2CC2)C[C@H]1C	x	-3	0	x	-2	-3	x
CCOc1ccc(-c2noc(CCC(=O)O)n2)cc1	30	-15	0	71*	-2	54*	-5%
C[C@H](CO)N1C[C@H](C)[C@H](CN(C)Cc2ccc(C(=O)Nc3ccccc3N)cc2)Oc2c(cccc2N(C)C)C1=O	x	-7	-1	x	-8	54*	4%
COCCn1c(N)c(C(=O)NCC2CCCO2)c2nc3ccccc3nc21 (stereo unspecified)	6	x	x	43	3	x	x
C[C@@H]1CN([C@H](C)CO)C(=O)c2cc(C#CCN(C)C)cnc2O[C@H]1CN(C)Cc1ccc(-c2ccccc2)cc1	x	-1	0	x	x	54*	-17%
O=C(C#Cc1ccccc1)Nc1ccc(F)cc1	-57	-31	0	15	0	-60	x
Cc1ccc(C(=O)O/N=C(\N)c2ccccn2)cc1	84*	101*	0	103*	-6	52*	3%
O=C(C1=C[C@@H](c2ccc(C(F)(F)F)cc2)C[C@@H](OCc2ccc(CO)cc2)O1)N1CCCCCCC1	x	x	x	x	x	14	x
CCCCCCc1cc2cc(C(=O)NCc3ccccc3)c(=N)oc2cc1O	48	0	x	-17	-16	x	x
O=C(NCc1ccc(F)cc1)N1[C@H]2CC[C@@H]1C=C(c1ccc(F)cc1OCc1ccccc1)C2	23	20	0	19	2	54*	-9%
SMILES	TROY signal inh	LGR2 antag	XiGFP reactiv	TWEAK-Fn14 inh	FN deposit inh	EWS-Fli inh	DNA binding
FC(F)(F)c1cccc(-c2cc3nc(NCCCn4ccnc4)ccn3n2)c1	-24	-34	0	-18	15	-28	x
C[C@@H]1CN([C@@H](C)CO)C(=O)Cc2cc(NC(=O)Nc3ccc(F)cc3)ccc2O[C@@H]1CN(C)CC1CCCCC1	x	2	0	x	x	45	x
CC(C)CC(NC(=O)c1cccs1)c1nnc(SCc2ccc(Cl)c(Cl)c2)n1C (stereo unspecified)	24	10	0	29	x	76*	-21%
COc1ccccc1NS(=O)(=O)c1cc(NC(=O)c2cc3ccccc3oc2=O)ccc1C	-26	-15	0	-20	x	82*	17%
CN1CCN(C(=O)C[C@@H]2CC[C@@H]3[C@H](COc4ccc(NC(=O)C5CCCCC5)cc4C(=O)N3C)O2)CC1	x	4	0	x	-5	8	x
C[C@@H]1CN([C@@H](C)CO)C(=O)Cc2cc(NC(=O)C3CCCCC3)ccc2O[C@H]1CN(C)Cc1ccc(C(=O)Nc2ccccc2N)cc1	x	-6	0	x	3	52*	-7%
Cc1ccc(C(CC(=O)O)Nc2nc(N3CCOCC3)nc(N3CCOCC3)n2)cc1 (stereo unspecified)	-9	-4	0	-5	x	65*	-4%
